The test system of assay [1] is P. falciparum purified merozoites (Nluc parasites). The assay is described as follows: Invasion inhibition assay with purified merozoites. Format: cell-based, Plasmodium falciparum. Particulars: heparin 100 μg/mL, C1 4 μM, chloroquine 75 nM. The procedure, abridged: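 Purified Nluc merozoites were exposed to test compound for 30 min. Compound was then removed and newly invaded parasites grown for 24 h before Nluc quantification. Controls were heparin (100 μg/mL), C1 (4 μM) and chloroquine (75 nM). Values are relative to DMSO, with three biological replicates.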

Assay [2] has as its system P. falciparum Hyp1-Nluc late schizonts. The assay is described as follows: 4 h egress assay. The following applies: for 4-Hour Egress EC50: dilution series, DNI = did not inhibit. Format: cell-based, Plasmodium falciparum. The procedure, abridged: (§1)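 Hyp1-Nluc 3D7 parasites were sorbitol-synchronised, grown to late schizonts and isolated on a 67% Percoll gradient. They were given a 4 h window to egress and invade RBCs in test compound, either at 10× growth EC50 or as a dilution series. Egress was read as Nluc in harvested medium with NanoGlo substrate. Background controls were subtracted from egress and invasion values, then normalised to 0.1% DMSO. Three biological replicates were run, with SD.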

The subject of assay [3] is MMV390048 resistant Dd2 with S743T mutation in PI4KIIIB. The assay is described as follows: 72 h growth assay, [3H]-hypoxanthine incorporation. Type of assay: cell-based, Plasmodium falciparum. Particulars: 3H-hypoxanthine incorporation assay. The essentials: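 This was a modified [3H]-hypoxanthine incorporation assay over 72 h. It compared parental Dd2 with an MMV390048-resistant Dd2 line carrying PI4KIIIB S743T.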

Assay [4] has as its system P. falciparum Nluc trophozoite-stage parasites. The assay is described as follows: Protein secretion and export. Format: cell-based, Plasmodium falciparum. The following applies: 5 h treatment; brefeldin A 5 μg/mL, torin 2 10 nM, M-797 4.8 μM, OGHL250 3.1 μM, WEHI-518 200 nM, C3 1.2 μM, KDU731 300 nM. The essentials: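 Nluc-exporting P. falciparum, synchronized with 5% sorbitol and Percoll, grown in human RBCs at 37 °C under 1% O2/5% CO2; trophozoites at 20–24 hpi treated 5 h with test compound (0.1% DMSO vehicle). Cells differentially lysed to release RBC only, RBC plus PV, or all compartments, and Nluc signal measured in each fraction. Three biological replicates of three technical replicates.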

For assay [5], the system named is P. falciparum Hyp1-Nluc parasites. The assay is described as follows: 4 h invasion / early ring-stage development assay. Format: cell-based, Plasmodium falciparum. Particulars: 4 h treatment at 10× EC50 for growth; for Invasion / early ring-stage development normalized to 0.1% DMSO: then 24 h growth without compound. The procedure, abridged: as §1
Assay [6] has as its system Nluc. The assay is described as follows: Nluc counter screen on parasite lysates. Format: biochemical. Particulars: 10x EC50 of growth, 10 min at 37 °C. The essentials:
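Hyp1-Nluc schizonts at 1% haematocrit and 1–2% parasitaemia were lysed in 1x NanoGlo buffer. Lysates were added to test compound and incubated 10 min at 37 °C. Nluc activity was read by furimazine bioluminescence and normalised to 0.1% DMSO.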

The record followed here is article PMC10496428 (ACS Infectious Diseases, 2023).

For `CN1CCC(c2cc(-c3ccncc3)c(-c3ccc(F)cc3)[nH]2)CC1` [Compound C1, 4-[2-(4-fluorphenyl)-5-(1-methylpiperidine-4-yl)-1H-pyrrol-3-yl]pyridine], the “Invasion of purified merozoites relative to 0.1% DMSO (controls)” value in assay [1] is on record as “directly inhibited merozoite invasion”. Moreover, in assay [2] (OGHL compounds at 10× EC50 of growth), the “Egress over a 4 h window, compared to 0.1% DMSO control normalized to 100%” value is listed as 38%. Take `COc1ccc(-c2c(C)nn3c(N)c(C#N)cnc23)cc1OC` [Compound M-797]: the “fold resistance of S743T parasites compared to parental Dd2” value in assay [3] is given as 2 fold. The “4-Hour Egress EC50” value in assay [2] was “did not block egress”. The “Export of Nluc reporter into the RBC compartment relative to DMSO” value in assay [4] is listed as “significantly reduced export into the RBC compartment”. As to `CN(C(=O)c1ccn2ncc(-c3ccc(C(N)=O)cc3)c2c1)c1ccc(C#N)cn1` [KDU731], the “Export of Nluc reporter into the RBC compartment relative to DMSO” value in assay [4] is “reduced protein export into the RBC compartment”.

As for `COc1ccc(CNc2nc(-c3ccc(C(=O)O)nc3)nc3sc4c(c23)CCCC4)cc1Cl` [OGHL121, Clc1c(ccc(c1)CNc2nc(nc3sc4c(c32)CCCC4)-c5cnc(cc5)C(=O)O)OC], in assay [5], the “Invasion inhibition normalized to 0.1% DMSO” value is given as less than 50% and the “Invasion / early ring-stage development normalized to 0.1% DMSO” value is “borderline”.

As for `CNS(=O)(=O)c1ccccc1Nc1nc(Nc2ccc(N3CCOCC3)cc2OC)ncc1Br` [OGHL134, Brc1c(nc(nc1)Nc2c(cc(cc2)N3CCOCC3)OC)Nc4c(cccc4)S(=O)(=O)NC], in assay [5], the “Invasion inhibition normalized to 0.1% DMSO” value is less than 50% and the “Invasion / early ring-stage development normalized to 0.1% DMSO” value is “borderline”. For the compound `Cn1cc(-c2cnc3[nH]cc(-c4cn(Cc5cccc(F)c5F)nn4)c3c2)cn1` [OGHL169, Fc1c(cccc1Cn2nnc(c2)-c3c[nH]c4ncc(cc43)-c5cn(nc5)C)F], in assay [5], the “Invasion inhibition normalized to 0.1% DMSO” value is less than 50% and the “Invasion / early ring-stage development normalized to 0.1% DMSO” value was less than 50%. Turning to `COc1cc(OC)c(CCNC(=O)c2cn3cc(-c4cc(OCC(=O)O)ccc4OC)nc3s2)c(OC)c1` [OGHL239, s1c3n(cc1C(=O)NCCc2c(cc(cc2OC)OC)OC)cc(n3)-c4c(ccc(c4)OCC(=O)O)OC], the “direct inhibition of Nluc activity in parasite lysates” value in assay [6] is on record as “strongly inhibit Nluc activity”. `COc1cc(C(=O)N(C)C)ccc1-c1cc2nccc(-c3ccc4ccncc4c3)c2o1` [OGHL250, N(C)(C)C(=O)c1cc(c(cc1)-c5oc2c(nccc2-c4cc3cnccc3cc4)c5)OC]: the “4-Hour Egress EC50” value in assay [2] is “did not inhibit parasite egress”. For the same compound, the “Export of Nluc reporter into the RBC compartment relative to DMSO” value in assay [4] is on record as “did not significantly reduce export”.

With `C[C@H]1CCC/C=C/[C@@H]2C[C@H](O)C[C@H]2[C@H](O)/C=C/C(=O)O1` [brefeldin A], in assay [4], the “Export of Nluc reporter into the RBC compartment relative to DMSO” value is recorded as “significantly reduced export into the RBC compartment”.

Take `CCN(CC)CCCC(C)Nc1ccnc2cc(Cl)ccc12` (stereo not shown) [chloroquine]: the “Invasion of purified merozoites relative to 0.1% DMSO (controls)” value in assay [1] is recorded as “had no effect on invasion”. Turning to `Nc1ccc(-c2ccc3ncc4ccc(=O)n(-c5cccc(C(F)(F)F)c5)c4c3c2)cn1` [torin 2], in assay [4], the “Export of Nluc reporter into the RBC compartment relative to DMSO” value is “significantly reduced export into the RBC compartment”. In the case of heparin, the “Invasion / early ring-stage development normalized to 0.1% DMSO” value in assay [5] is recorded as “almost complete invasion inhibition”.
